CHRM1 agonist = activates human CHRM1 receptor | P11229 | CHO-K1 hM1, Fluo-8 calcium fluorescence, agonist mode; 0% DMSO, 100% acetylcholine EC100 | activation, % at 3 µM | hit rate 0.33% among 360,000 | AID 588814;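 active = activation above the run's mean compound activation plus 3 SD, cut at about 16% in these data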;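 note: peak over basal fluorescence ratio within a 140 s kinetic read after compound addition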
M1 PAM = positive allosteric modulators of human M1 muscarinic receptor; activation, % at 3 µM; CHO-K1 hM1, Fluo-8 calcium fluorescence, ACh EC20; 0% = ACh EC20, 100% = maximal ACh; P11229; hit rate 0.088% among 360,000; in the data active = activation above about 19%, passing the limit was not always enough
M5 ag = CHRM5 agonism in calcium assay; P08912; CHO-K1 hM5 cells, Fluo-8 calcium fluorescence; 0% DMSO wells, 100% maximal acetylcholine response; activation, % at 3 µM; hit rate 0.19% among 360,000; AID 624037;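 active = activation above the run's mean over test compounds plus 3 SD, cut at about 23% in these data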;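 note: signal is peak over basal fluorescence ratio across the kinetic read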
Target sequence (P08912 whole entry, looked up): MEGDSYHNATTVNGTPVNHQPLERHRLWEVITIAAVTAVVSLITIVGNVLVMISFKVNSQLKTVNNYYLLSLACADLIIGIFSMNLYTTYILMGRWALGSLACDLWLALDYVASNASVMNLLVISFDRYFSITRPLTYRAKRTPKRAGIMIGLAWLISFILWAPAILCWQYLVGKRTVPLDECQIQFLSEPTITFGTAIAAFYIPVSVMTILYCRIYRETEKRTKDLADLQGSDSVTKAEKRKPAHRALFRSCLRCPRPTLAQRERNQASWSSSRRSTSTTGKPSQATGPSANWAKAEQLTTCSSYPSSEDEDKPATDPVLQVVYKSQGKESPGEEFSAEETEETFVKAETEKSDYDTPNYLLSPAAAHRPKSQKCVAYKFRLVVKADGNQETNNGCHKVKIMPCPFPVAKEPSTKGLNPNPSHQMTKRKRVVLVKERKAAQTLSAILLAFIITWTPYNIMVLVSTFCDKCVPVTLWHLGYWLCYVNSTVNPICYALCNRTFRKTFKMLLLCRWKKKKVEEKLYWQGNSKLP
CHRM5 PAM = potentiates acetylcholine response at human M5 receptor; P08912; CHO-K1 hM5, Fluo-8 calcium, ACh EC20 PAM; 0% = ACh EC20, 100% = ACh EC100; activation, % at 3 µM; hit rate 0.3% among 360,000; AID 624038;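 active = activation above the run cutoff, the mean activation of all test compounds plus 3 SD, cut at about 18% in these data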
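Assay system: CHO-K1 hM5 cells / Incubation: Fluo-8 loading 80 min at 37 °C plus 30 min room temperature / Technique: Fluo-8 calcium dye fluorescence, kinetic read / Repeats: single replicate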
M5 antag = CHRM5 antagonism in calcium assay. CHO-hM5 cells, Fluo-8 calcium fluorescence, ACh EC80. inhibition, % at 3 µM. P08912. hit rate 0.59% among 360,000;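 active = inhibition above a per-plate cutoff, the mean of that plate's test compounds plus 3 SD, cut at about 27% in these data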
M1 antag = blocks human M1 muscarinic receptor. P11229. CHO-K1 hM1, Fluo-8 calcium fluorescence, ACh EC80 antagonist. inhibition, % at 3 µM. hit rate 1.3% among 360,000;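 active = percent inhibition above its own plate's cutoff, namely the mean of that plate's compound wells plus 3 SD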;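 note: peak over basal fluorescence ratio during 140 s after agonist addition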
Of the large screens only hits and unclear results are named; the others gave an inactive call. Only some compounds are listed: those with a hit (about 2.2% of all), similar ones and a draw of the others.

CC(=O)Nc1cc(S(=O)(=O)C(F)(F)F)ccc1Cl	CHRM5 PAM 19
COc1ccc(-c2cc(C3CCN(c4cc(Cl)nc(N)n4)CC3)[nH]n2)cc1	none
CC1(C(=O)Nc2ccc3ccccc3c2)CCC(=O)N1CCCn1ccnc1 (configuration not stated)	none
COc1ccc(CCCc2nnc(SCc3nc4ccccc4c(=O)[nH]3)n2C)c(C)c1	none
COC(=O)c1c(C)[nH]c(C(=O)OC(C)C(=O)N2CCOCC2)c1C (configuration not stated)	none
COc1ccc(-c2nc3ccc(Cl)cn3c2Cc2ccc(C)cc2)cc1OC	none
CCOC(=O)C(=N/O)/C(C)=N/NC(=O)C(=O)Nc1ccc(Cl)cc1	M5 antag 27
CC(/C=N/n1c(-c2n[nH]c3c2CCC3)n[nH]c1=S)=C\c1ccco1	M1 antag 67
Cc1cccc2c1N(CCOc1ccccc1Cl)C(=O)C2=O	CHRM1 agonist 24
CCc1nc2oc3ccccc3c(=O)c2c(=O)n1Cc1ccccc1	none
O=C1C(=O)N(CCN2CCOCC2)C(c2ccc(F)cc2)/C1=C(/O)c1ccc(S(=O)(=O)N2CCOCC2)cc1 (configuration not stated)	M1 antag 31.1
c1ccc2c(Nc3ccc4c(c3)OCCO4)c3c(nc2c1)CCCC3	M5 antag 43.7, M1 antag 27.6
Cc1ccc(Cn2nnc(C(=O)Nc3cccc(C)c3C)c2N)cc1	CHRM1 agonist 39, M5 ag 38
C=CCn1c(/N=C/c2ccc(N(C)C)cc2)nc2ccccc21	none
Cc1[nH]c2ccccc2c1/C=N/NC(=O)c1cccc([N+](=O)[O-])c1	none
O=C(CCc1ccccc1)NC(NC(=S)Nc1ccc(Br)cc1)C(Cl)(Cl)Cl (configuration not stated)	none
Cc1cc(C)n(C(CC(=O)N2CCc3ccccc3C2)C(=O)O)n1 (configuration not stated)	none
Nc1nc2ccccc2n1C(=O)c1cccs1	none
Cc1nc(NC(=O)c2ccco2)sc1-c1csc(Nc2ccc(Cl)cc2)n1	M5 ag 43
O=C(CS(=O)(=O)Cc1ccccc1)N1CCN(c2ccccc2F)CC1	none
CCOC(=O)C1CCC(CNCc2ccccc2C)CC1 (configuration not stated)	M1 antag 52.7
COC(=O)c1c(C)[nH]c(C(=O)OC(C)C(=O)NC2CCCCC2C)c1C (configuration not stated)	M1 PAM 26.2
CN(Cc1ccccc1)C(=O)c1cccc(NC(=O)Cc2cccc([N+](=O)[O-])c2)c1	M1 antag 33
COc1ccc2c(c1OC)C(=O)N1C2SC[C@H]1C(=O)NC1CCCCC1 (some centres not stated)	M5 ag 38.2
Fc1cccc(Cc2noc(CN3CCN(C4CCc5ccccc5C4)CC3)n2)c1 (configuration not stated)	M1 antag 72.0
O=C1NC[C@@H](Cc2cccc3ccccc23)N(CC2CCCCC2)C1=O	CHRM5 PAM 22
C[N+]1(CC(O)c2ccccc2)CCCCCC1 (configuration not stated)	none
CCOc1ccc(-n2nc3c(=O)n(CCN4CCCCC4)nc(C)c3c2C)cc1	M1 antag 30.5
CCc1ccc(NC(=O)Cn2cc([N+](=O)[O-])nc2C)cc1	CHRM5 PAM 21
CN1CCC(N(C)C(=O)c2ccc(Cl)c(S(=O)(=O)N3CCOCC3)c2)CC1	none
COC(=O)COc1cc(Cl)c(C=O)cc1OC	none
COc1ccc(C(=O)NC(=S)NNC(=O)c2ccc(C)cc2)cc1	CHRM1 agonist 87, M5 ag 75
O=C1N/C(=N/c2ccccn2)SC1Cc1ccccc1 (configuration not stated)	none
CC1(C(=O)Nc2cccc(C#N)c2)CCN1C(=O)Cc1ccc(-c2ccccc2)cc1 (configuration not stated)	M1 antag 42
O=C(O)/C=C/C(=O)Nc1ccc(Oc2ccccc2)cc1	none
COCCN=c1scc(-c2cc(OC)ccc2OC)n1/N=C/c1c[nH]c2ccccc12	CHRM1 agonist 16.0
COC(=O)CNc1cccc(C(F)(F)F)c1	none
Cc1ccc(S(=O)(=O)N2CCCCC2)cc1NC(=O)CSc1ncccn1	none
CCc1nnc(NC(=O)CCC(=O)N2CCN(Cc3ccc(OC)c(F)c3)CC2)s1	none
COc1ccc(C(C)(C)C)cc1NC(=O)COC(=O)CSCc1c(C)noc1C	none
O=C(CSc1nnc(-c2cccnc2)n1Cc1ccco1)Nc1cccc(O)c1	none
CC1CCCN(c2ccc(C(=O)OCn3nnc4ccccc4c3=O)cc2[N+](=O)[O-])C1 (configuration not stated)	none
COc1ccc(S(=O)(=O)NCCC(=O)OCc2cc(=O)oc3cc(C)ccc23)cc1[N+](=O)[O-]	M1 antag 48
COc1ccc(CNC(=O)CCNC(=O)C2CCN(S(=O)(=O)c3ccc(OC)cc3)CC2)cc1	M1 PAM 26.9
Fc1cccc(Cc2noc(CN3CCSCC3)n2)c1	none
CC1CCCCN1CC(=O)NC(c1ccccc1)c1ccccc1 (configuration not stated)	M1 antag 60
CC1(C(=O)Nc2ccc3c(c2)OCCO3)CCN1C(=O)Cc1ccc(-c2ccccc2)cc1 (configuration not stated)	M5 antag 30
COC(=O)c1ccccc1NC(=S)NC(=O)COc1ccccc1	none
O=C1CSC(=S)N1c1ccccc1	none
COc1ccc(-c2coc3c(C(=O)NCc4ccc(F)c(F)c4)cccc23)c(C)c1	none

Assay outcomes deposited in PubChem by The Scripps Research Institute Molecular Screening Center.
